The source of these data is article PMC7496893 (Clinical Pharmacology in Drug Development, 2019).

“Also recorded” adds a separate entry of the source. Like-named read-outs stand apart in the source and are kept apart here. Marks after values point to notes of the source that are not given here.

The format of data set [1] is in vivo, human (Japanese subjects). The note with it: for CL/F: single oral 150 mg, mean (SD). In short, it runs like this:
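Open-label parallel-group study with planned 8 per group: normal, Child-Pugh A (5–6 points) or B (7–9 points). Subjects took one 150 mg tablet with 150 mL water after an overnight fast. Blood was drawn predose, at 15 min, every 30 min to 2 h, then at 3–72 h. Plasma parent was measured by validated LC-MS/MS (LLOQ 0.25 ng/mL, linear 0.25–500 ng/mL). GMR and 90% CI came from a mixed model with hepatic group as a fixed effect.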

For data set [2] the following is noted: cited from earlier work.
The next data set concerns rheumatoid arthritis. Conditions: daily doses of 100 mg and 150 mg; cited from earlier work.
In a further data set the test system is P-glycoprotein. The note with it: verapamil (P-glycoprotein inhibitor); cited from earlier work.
Data set [3] relates to organic anion transporting polypeptide 1B1. The note with it: peficitinib with rosuvastatin; cited from earlier work.
The next data set is described as follows: Safety assessment. The class given is in vivo, human (Japanese subjects). Conditions: for tolerability: non-RA subjects with normal, mild or moderate hepatic impairment, single oral dose. The essentials:
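The safety set was every subject dosed with one 150 mg tablet after an overnight fast, assessed throughout the study. TEAEs were events that started or worsened after dosing, coded with Japanese MedDRA J16.0. Assessments also covered vital signs, ECG, hematology, biochemistry, urinalysis and liver tests: ALP, ALT, γ-GTP, total bilirubin and AST.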

Consider `NC(=O)c1cnc2[nH]ccc2c1N[C@@H]1[C@@H]2CC3C[C@H]1C[C@@](O)(C3)C2` [Peficitinib], for which the “GMR Impaired/Normal (90% CI), Cmax” value in data set [1] (mild hepatic impairment vs normal hepatic function) is listed as 1.04 (0.71, 1.53) %; in data set [1] (mild hepatic impairment vs normal hepatic function, listed as peficitinib), 1.04 (90% CI: 0.71, 1.53); in data set [1] (moderate hepatic impairment vs normal hepatic function) it was 1.82 (1.24, 2.69) %; in data set [1] (moderate hepatic impairment vs normal hepatic function, listed as peficitinib), 1.82 (90% CI: 1.24, 2.69). Also, the “increase in geometric mean Cmax” value in data set [1] (moderate hepatic impairment versus normal hepatic function) is given as 82%. For the same compound, the exposure entry in data set [1] (moderately impaired vs normal hepatic function, in words) is listed as “higher exposure”. Further, the values for the CL/F in data set [1] (mild hepatic impairment), in data set [1] (moderate hepatic impairment) and in data set [1] (normal hepatic function) were 121.3 (54.89) L/h, 74.51 (32.28) L/h and 134.9 (25.77) L/h, respectively. For the same compound, the dose proportionality entry in data set [2] (multiple doses from 30 mg twice daily to 100 mg twice daily) and in data set [2] (single dose from 3 to 300 mg) was “Dose proportionality was shown” in each case. In addition, the “plasma levels reached steady state” value in data set [2] (multiple dosing, healthy subjects) is at most 3 days. Further, in the data set on rheumatoid arthritis, the “efficacy and tolerability in RA patients” value is “effective and well tolerated”. Besides, in the data set with P-glycoprotein, the “exposure in combination with verapamil” value is on record as “increased exposure”. In addition, the “changes in the PK profile during coadministration” value in data set [3] is given as “did not demonstrate any clinically significant changes”. Further, the “changes from baseline in vital signs, ECG, or clinical laboratory parameters” value in the data set “Safety assessment” (all subjects) is “no clinically significant changes; also recorded: no clinically meaningful changes”. Further, in the data set “Safety assessment” (all subjects), the deaths entry was “no deaths”. Also, in “Safety assessment” (all subjects), the “serious TEAEs” value was “no serious TEAEs”. Besides, the “withdrawal from the study due to a TEAE” value in the data set “Safety assessment” (all subjects) was “no TEAEs leading to withdrawal; also recorded: no subjects withdrew”. Moreover, in “Safety assessment” (all subjects (N = 24)), the “number of TEAEs considered related to peficitinib” value is recorded as “Four”. Further, the Back pain in “Safety assessment” (mild impairment (n = 8)) was 0 n (%); in the data set “Safety assessment” (moderate impairment (n = 8)), 0 n (%); in the data set “Safety assessment” (normal function (n = 8)), 1 (12.5) n (%); in “Safety assessment” (total (N = 24)), 1 (4.2) n (%). In addition, the Blood urine present in the data set “Safety assessment” (mild impairment (n = 8)) is 1 (12.5) n (%); in the data set “Safety assessment” (moderate impairment (n = 8)), 0 n (%); in the data set “Safety assessment” (normal function (n = 8)), 0 n (%); in “Safety assessment” (total (N = 24)), 1 (4.2) n (%). The Diarrhea is on record as 1 (12.5) n (%) in the data set “Safety assessment” (mild impairment (n = 8)), 0 n (%) in “Safety assessment” (moderate impairment (n = 8)), 0 n (%) in the data set “Safety assessment” (normal function (n = 8)) and 1 (4.2) n (%) in “Safety assessment” (total (N = 24)). Also, the Hypotension was 0 n (%) in the data set “Safety assessment” (mild impairment (n = 8)), 1 (12.5) n (%) in “Safety assessment” (moderate impairment (n = 8)), 0 n (%) in “Safety assessment” (normal function (n = 8)) and 1 (4.2) n (%) in “Safety assessment” (total (N = 24)). The Nausea was 0 n (%) in the data set “Safety assessment” (mild impairment (n = 8)), 0 n (%) in “Safety assessment” (moderate impairment (n = 8)), 1 (12.5) n (%) in the data set “Safety assessment” (normal function (n = 8)) and 1 (4.2) n (%) in “Safety assessment” (total (N = 24)). For the same compound, the “TEAEs, Overall” value in “Safety assessment” (mild impairment (n = 8)) is given as 1 (12.5) ^b n (%); in the data set “Safety assessment” (moderate impairment (n = 8)) it was 1 (12.5) n (%); in “Safety assessment” (normal function (n = 8), single oral 150 mg), 1 (12.5) ^a n (%). Further, the tolerability entry in the data set “Safety assessment” is “well tolerated”; in the data set “Safety assessment” (listed as peficitinib), “generally well tolerated”.

In the case of `CC(C)c1nc(N(C)S(C)(=O)=O)nc(-c2ccc(F)cc2)c1/C=C/[C@@H](O)C[C@@H](O)CC(=O)O` [rosuvastatin, reference compound], the “changes in the PK profile during coadministration” value in data set [3] was “did not demonstrate any clinically significant changes”.
